Results: ChEMBL document CHEMBL4715770, “Inhibition of Low Molecular Weight Protein Tyrosine Phosphatase by an Induced-Fit Mechanism” (J Med Chem, 2016)
pIC50: −log10 of the molar value.

Columns and labels:
[1] = target: T1, Tyrosine-protein phosphatase non-receptor type 7 (Homo sapiens, UniProt P35236); assay: Inhibition of His-tagged HePTP (unknown origin) expressed in Escherichia coli BL21 cells using para-nitrophenyl phosphate as substrate incubated for 5 to 10 mins by microplate reader based spectrophotometric analysis
T1 sequence (P35236 whole entry): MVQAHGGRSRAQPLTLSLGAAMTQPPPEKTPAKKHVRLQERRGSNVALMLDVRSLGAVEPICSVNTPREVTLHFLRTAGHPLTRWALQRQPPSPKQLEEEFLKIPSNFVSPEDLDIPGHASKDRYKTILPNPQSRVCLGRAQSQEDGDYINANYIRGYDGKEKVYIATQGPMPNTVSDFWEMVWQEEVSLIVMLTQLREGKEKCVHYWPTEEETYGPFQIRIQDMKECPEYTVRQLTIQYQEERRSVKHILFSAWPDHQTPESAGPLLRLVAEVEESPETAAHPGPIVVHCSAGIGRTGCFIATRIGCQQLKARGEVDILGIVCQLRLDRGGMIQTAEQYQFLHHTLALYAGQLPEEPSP

[2] = target: T2, Tyrosine-protein phosphatase non-receptor type 1 (Homo sapiens, UniProt P18031); assay: Inhibition of His-tagged PTP1B (unknown origin) expressed in Escherichia coli BL21 cells using para-nitrophenyl phosphate as substrate incubated for 5 to 10 mins by microplate reader based spectrophotometric analysis
T2 sequence (P18031 whole entry): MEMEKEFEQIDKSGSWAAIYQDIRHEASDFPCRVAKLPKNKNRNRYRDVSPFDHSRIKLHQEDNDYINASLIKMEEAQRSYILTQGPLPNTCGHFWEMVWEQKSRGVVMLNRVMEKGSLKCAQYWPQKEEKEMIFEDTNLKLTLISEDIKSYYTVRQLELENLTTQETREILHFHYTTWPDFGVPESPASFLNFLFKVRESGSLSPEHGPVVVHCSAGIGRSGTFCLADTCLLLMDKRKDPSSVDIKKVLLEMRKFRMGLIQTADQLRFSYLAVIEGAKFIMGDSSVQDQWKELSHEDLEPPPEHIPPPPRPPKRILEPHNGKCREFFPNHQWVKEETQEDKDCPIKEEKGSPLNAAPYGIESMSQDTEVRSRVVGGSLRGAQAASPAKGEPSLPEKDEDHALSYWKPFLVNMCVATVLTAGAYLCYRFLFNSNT

[3] = target: Receptor-type tyrosine-protein phosphatase epsilon (Homo sapiens, UniProt P23469); assay: Inhibition of His-tagged PTPepsilon (unknown origin) expressed in Escherichia coli BL21 cells using para-nitrophenyl phosphate as substrate incubated for 5 to 10 mins by microplate reader based spectrophotometric analysis
Chain of Receptor-type tyrosine-protein phosphatase epsilon (P23469 whole entry): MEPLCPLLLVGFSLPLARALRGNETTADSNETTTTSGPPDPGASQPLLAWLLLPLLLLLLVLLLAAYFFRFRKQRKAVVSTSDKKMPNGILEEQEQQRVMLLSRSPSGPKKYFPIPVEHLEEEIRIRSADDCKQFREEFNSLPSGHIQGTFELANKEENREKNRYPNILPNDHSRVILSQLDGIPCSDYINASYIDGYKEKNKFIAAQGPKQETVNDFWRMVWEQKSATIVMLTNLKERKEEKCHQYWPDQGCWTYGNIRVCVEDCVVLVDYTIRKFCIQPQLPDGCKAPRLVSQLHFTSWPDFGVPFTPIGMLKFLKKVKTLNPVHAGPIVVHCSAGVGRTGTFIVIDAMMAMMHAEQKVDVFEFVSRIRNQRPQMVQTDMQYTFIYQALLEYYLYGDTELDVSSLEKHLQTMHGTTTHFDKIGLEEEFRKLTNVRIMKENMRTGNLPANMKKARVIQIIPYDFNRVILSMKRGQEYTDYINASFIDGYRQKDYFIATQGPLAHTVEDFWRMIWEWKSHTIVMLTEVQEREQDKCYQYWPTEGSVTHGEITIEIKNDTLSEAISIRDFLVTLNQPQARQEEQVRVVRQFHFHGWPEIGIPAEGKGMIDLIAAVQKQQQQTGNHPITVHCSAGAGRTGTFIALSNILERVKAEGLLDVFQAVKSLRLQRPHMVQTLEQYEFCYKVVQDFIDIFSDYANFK

[4] = Inhibition of His-tagged PTP-H1 (unknown origin) expressed in Escherichia coli BL21 cells using para-nitrophenyl phosphate as substrate incubated for 5 to 10 mins by microplate reader based spectrophotometric analysis; set-up: species or system Homo sapiens
Summary of the method: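 Enzyme at 5-20 nM was added to substrate plus a range of inhibitor concentrations and run 5-10 min at room temperature. Quenched with 5N NaOH and p-nitrophenol read at 405 nm (ε 18,000 M-1cm-1), with a no-enzyme background correction. IC50 from curve fitting.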

[5] = target: Receptor-type tyrosine-protein phosphatase mu (Homo sapiens, UniProt P28827); assay: Inhibition of His-tagged PTPmu (unknown origin) expressed in Escherichia coli BL21 cells using para-nitrophenyl phosphate as substrate incubated for 5 to 10 mins by microplate reader based spectrophotometric analysis
Chain of Receptor-type tyrosine-protein phosphatase mu (P28827 whole entry, the tested form may be a part): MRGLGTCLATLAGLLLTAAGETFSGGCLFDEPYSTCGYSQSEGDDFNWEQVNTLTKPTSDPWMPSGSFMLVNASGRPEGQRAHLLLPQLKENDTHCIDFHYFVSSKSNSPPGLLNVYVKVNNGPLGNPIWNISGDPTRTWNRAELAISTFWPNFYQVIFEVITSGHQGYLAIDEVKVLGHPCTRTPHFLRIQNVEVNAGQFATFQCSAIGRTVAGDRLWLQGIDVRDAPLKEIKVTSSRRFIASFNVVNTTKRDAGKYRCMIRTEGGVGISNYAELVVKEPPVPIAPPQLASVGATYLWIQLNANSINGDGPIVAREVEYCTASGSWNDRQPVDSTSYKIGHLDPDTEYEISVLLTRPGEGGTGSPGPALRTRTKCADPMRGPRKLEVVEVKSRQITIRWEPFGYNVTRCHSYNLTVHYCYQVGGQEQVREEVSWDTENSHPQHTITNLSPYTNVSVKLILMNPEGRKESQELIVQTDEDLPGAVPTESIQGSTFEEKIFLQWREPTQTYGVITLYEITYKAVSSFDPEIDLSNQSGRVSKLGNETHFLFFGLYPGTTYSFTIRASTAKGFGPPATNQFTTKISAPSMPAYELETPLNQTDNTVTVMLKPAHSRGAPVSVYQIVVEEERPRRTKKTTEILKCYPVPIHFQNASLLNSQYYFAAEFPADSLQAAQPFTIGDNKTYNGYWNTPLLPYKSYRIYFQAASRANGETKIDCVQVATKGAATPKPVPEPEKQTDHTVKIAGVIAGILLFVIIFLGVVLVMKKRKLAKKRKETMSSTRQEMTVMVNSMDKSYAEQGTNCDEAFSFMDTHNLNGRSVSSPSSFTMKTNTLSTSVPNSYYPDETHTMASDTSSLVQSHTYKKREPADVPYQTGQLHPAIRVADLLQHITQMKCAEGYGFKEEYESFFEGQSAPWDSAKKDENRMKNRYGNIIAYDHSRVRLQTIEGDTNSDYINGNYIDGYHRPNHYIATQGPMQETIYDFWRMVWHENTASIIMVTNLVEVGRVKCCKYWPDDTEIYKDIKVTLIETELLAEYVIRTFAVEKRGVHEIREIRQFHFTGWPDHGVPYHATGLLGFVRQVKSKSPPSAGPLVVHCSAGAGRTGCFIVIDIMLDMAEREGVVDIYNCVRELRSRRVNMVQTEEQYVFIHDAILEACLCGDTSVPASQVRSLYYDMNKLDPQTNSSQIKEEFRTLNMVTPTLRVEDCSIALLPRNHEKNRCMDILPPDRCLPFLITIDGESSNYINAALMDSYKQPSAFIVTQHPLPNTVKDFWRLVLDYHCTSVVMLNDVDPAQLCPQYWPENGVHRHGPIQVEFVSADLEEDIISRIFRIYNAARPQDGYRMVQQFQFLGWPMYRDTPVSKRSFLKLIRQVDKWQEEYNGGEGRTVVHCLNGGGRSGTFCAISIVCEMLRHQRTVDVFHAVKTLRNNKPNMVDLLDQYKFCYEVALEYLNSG

[6] = target: T3, RNA polymerase II subunit A C-terminal domain phosphatase SSU72 (Homo sapiens, UniProt Q9NP77); assay: Inhibition of His-tagged SSu72 (unknown origin) expressed in Escherichia coli BL21 cells using para-nitrophenyl phosphate as substrate incubated for 5 to 10 mins by microplate reader based spectrophotometric analysis
T3 sequence (Q9NP77 whole entry): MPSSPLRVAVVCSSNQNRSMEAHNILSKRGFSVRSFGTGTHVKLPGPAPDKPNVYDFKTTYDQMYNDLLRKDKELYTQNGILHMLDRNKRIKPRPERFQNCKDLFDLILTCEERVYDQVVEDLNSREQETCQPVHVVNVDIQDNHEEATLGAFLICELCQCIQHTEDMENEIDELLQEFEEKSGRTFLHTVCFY

[7] = target: T4, Tyrosine-protein phosphatase non-receptor type 9 (Homo sapiens, UniProt P43378); assay: Inhibition of His-tagged PTP-MEG2 (unknown origin) expressed in Escherichia coli BL21 cells using para-nitrophenyl phosphate as substrate incubated for 5 to 10 mins by microplate reader based spectrophotometric analysis
T4 sequence (P43378 whole entry): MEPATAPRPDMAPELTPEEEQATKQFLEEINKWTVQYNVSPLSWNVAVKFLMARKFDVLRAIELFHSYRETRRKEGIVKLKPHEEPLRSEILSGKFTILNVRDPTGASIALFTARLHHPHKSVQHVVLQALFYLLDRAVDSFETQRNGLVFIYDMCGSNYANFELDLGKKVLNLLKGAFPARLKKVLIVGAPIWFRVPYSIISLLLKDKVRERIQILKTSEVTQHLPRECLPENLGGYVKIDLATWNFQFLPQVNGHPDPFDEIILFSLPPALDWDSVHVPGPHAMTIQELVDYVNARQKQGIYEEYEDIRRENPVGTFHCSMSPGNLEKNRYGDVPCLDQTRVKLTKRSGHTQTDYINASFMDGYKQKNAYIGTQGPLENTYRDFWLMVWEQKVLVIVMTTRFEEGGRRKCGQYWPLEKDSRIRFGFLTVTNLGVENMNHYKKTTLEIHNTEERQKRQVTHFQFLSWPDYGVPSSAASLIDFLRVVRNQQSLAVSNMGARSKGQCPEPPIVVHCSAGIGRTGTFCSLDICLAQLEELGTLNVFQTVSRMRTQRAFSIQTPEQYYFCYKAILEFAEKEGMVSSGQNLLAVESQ

[8] = target: Tyrosine-protein phosphatase non-receptor type 13 (Homo sapiens, UniProt Q12923); assay: Inhibition of His-tagged FAP1 (unknown origin) expressed in Escherichia coli BL21 cells using para-nitrophenyl phosphate as substrate incubated for 5 to 10 mins by microplate reader based spectrophotometric analysis
Chain of Tyrosine-protein phosphatase non-receptor type 13 (Q12923 whole entry): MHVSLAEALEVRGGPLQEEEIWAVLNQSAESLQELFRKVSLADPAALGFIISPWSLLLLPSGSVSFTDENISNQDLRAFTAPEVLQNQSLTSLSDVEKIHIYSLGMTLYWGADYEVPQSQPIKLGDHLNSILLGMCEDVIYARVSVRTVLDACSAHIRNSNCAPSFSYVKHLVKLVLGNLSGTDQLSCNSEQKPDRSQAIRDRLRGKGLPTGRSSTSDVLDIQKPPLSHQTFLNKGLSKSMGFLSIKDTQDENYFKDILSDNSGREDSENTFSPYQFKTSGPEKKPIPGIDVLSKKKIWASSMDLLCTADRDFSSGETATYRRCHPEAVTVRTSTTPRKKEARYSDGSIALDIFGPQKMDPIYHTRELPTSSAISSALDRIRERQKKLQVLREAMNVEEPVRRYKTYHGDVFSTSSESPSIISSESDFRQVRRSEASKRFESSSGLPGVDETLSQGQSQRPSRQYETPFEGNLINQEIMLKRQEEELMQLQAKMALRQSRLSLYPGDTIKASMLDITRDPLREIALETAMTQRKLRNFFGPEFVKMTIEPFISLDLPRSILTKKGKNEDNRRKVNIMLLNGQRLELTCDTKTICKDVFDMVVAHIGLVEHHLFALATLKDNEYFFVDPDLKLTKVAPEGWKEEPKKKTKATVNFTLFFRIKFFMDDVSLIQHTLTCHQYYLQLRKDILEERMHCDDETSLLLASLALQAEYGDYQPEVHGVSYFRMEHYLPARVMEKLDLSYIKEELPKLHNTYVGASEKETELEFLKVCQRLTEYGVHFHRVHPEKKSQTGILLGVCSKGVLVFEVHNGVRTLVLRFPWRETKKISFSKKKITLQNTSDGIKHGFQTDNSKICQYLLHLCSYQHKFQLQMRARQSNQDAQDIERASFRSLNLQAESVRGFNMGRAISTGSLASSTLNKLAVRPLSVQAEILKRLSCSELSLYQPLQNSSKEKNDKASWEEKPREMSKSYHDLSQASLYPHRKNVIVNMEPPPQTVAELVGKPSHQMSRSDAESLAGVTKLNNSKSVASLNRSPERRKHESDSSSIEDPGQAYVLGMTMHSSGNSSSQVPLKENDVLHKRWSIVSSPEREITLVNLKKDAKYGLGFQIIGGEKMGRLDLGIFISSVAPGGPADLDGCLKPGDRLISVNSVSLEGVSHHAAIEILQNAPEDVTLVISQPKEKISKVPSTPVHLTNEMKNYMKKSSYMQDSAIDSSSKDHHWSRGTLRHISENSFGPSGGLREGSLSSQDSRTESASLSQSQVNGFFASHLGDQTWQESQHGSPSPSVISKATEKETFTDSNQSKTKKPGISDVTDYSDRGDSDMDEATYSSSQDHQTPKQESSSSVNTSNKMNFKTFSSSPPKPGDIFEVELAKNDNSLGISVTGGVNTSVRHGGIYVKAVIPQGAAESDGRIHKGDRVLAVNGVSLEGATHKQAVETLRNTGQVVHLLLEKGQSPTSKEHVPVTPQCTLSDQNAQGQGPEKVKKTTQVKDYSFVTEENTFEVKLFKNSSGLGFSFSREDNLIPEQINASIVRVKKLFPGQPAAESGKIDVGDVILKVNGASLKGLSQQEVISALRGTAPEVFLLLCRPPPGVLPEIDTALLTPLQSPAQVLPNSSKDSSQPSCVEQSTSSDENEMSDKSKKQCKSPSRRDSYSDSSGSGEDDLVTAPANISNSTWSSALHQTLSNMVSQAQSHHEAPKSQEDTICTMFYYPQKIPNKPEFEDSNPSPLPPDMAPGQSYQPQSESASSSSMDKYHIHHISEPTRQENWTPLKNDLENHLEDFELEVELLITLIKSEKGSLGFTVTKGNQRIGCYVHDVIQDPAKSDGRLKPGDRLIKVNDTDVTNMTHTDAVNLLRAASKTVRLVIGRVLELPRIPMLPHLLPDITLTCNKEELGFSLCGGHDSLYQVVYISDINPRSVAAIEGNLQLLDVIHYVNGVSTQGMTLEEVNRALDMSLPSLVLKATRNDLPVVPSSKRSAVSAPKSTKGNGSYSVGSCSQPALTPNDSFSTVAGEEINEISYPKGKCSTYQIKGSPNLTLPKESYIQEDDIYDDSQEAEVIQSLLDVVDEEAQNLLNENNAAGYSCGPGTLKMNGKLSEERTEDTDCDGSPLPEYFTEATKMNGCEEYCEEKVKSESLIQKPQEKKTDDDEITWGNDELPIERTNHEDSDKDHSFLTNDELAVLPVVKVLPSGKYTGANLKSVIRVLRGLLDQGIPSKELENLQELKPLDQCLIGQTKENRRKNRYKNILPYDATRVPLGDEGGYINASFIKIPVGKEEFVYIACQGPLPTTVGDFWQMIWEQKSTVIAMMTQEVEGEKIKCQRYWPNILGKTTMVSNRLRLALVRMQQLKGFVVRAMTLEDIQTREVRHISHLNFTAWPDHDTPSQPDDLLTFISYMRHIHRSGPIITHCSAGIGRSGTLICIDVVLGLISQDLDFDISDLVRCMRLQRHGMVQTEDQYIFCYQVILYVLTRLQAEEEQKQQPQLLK

With `O=C(Nc1nc2ccc([N+](=O)[O-])cc2s1)C(c1ccccc1)S(=O)(=O)O` (stereo unspecified) the pIC50 [1] was < 4.00, the pIC50 [2] was < 4.00 and the pIC50 [3] was < 4.00. The pIC50 [4] was < 4.00, the pIC50 [5] was < 4.00 and the pIC50 [6] was < 4.00. The pIC50 [7] was < 4.00 and the pIC50 [8] was < 4.00.

With `Cc1c(Br)cc(NC(=O)C(c2ccccc2)S(=O)(=O)O)cc1Br` (stereo unspecified) the pIC50 [1] was < 3.70, the pIC50 [2] was < 3.70 and the pIC50 [3] was < 3.70. For the same compound, the pIC50 [4] was < 3.70, the pIC50 [5] was < 3.70 and the pIC50 [6] was < 3.70. The pIC50 [8] was < 3.70.

With `O=C(Nc1cc(C(F)(F)F)cc(C(F)(F)F)c1)C(c1ccccc1)S(=O)(=O)O` (stereo unspecified) the pIC50 [1] was 4.03, the pIC50 [2] was < 3.70 and the pIC50 [3] was < 3.70. The pIC50 [4] was < 3.70, the pIC50 [5] was < 3.70 and the pIC50 [6] was 4.08. The pIC50 [7] was < 3.70 and the pIC50 [8] was 4.12.

For `O=C(Nc1ccc(OCc2ccccc2)c(Cl)c1)C(c1ccccc1)S(=O)(=O)O` (stereo unspecified), the pIC50 [1] was < 3.70, the pIC50 [3] was < 3.70 and the pIC50 [4] was < 3.70. For the same compound, the pIC50 [5] was < 3.70 and the pIC50 [7] was < 3.70.

With `O=C(Nc1ccc(-n2ccnc2)cc1)C(c1ccccc1)S(=O)(=O)O` (stereo unspecified) the pIC50 [1] was < 4.00, the pIC50 [2] was < 4.00 and the pIC50 [3] was < 4.00. The pIC50 [4] was < 4.00, the pIC50 [5] was < 4.00 and the pIC50 [6] was < 4.00. For the same compound, the pIC50 [7] was < 4.00 and the pIC50 [8] was < 4.00.
